# In ChEMBL document CHEMBL1126114, “A novel orally active inhibitor of IL-1 generation: synthesis and structure-activity relationships of 3-(4-hydroxy-1-naphthalenyl)-2-propenoic acid derivatives” (J Med Chem, 1992):
# “And” between values parts separate entries of the source, which are not always exact repeats. Equal values may be shown once.
# Tests used:
# [1] = tested on: Rattus norvegicus; experiment: Inhibitory activity against Granuloma on CMC-LPS air-pouch model at 100 mg/Kg by oral administration; type: functional
# Outline: (§1)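 Rat CMC-LPS air pouch (air, 2% CMC-Na, then LPS 5 ng). Oral dosing in 0.5% methyl cellulose 2 h before LPS. Granuloma wet weight determined 5 days after LPS; % inhibition versus control, with an LPS-free group included.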
# [2] = tested on: Rattus norvegicus; experiment: The compound was tested for Granuloma generation on CMC-LPS air-pouch model at 25 mg/Kg by oral administration; type: functional; outline: as §1
# [3] = tested on: Rattus norvegicus; experiment: % inhibition against arthritis on adjuvant-untreated paw in rats at 50 mg/Kg by oral administration; type: functional
# Outline: (§2)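 Adjuvant arthritis in rats; drug given orally once daily from the first day of adjuvant treatment. Swelling of the adjuvant-untreated paw measured by plethysmometer on day 15 after adjuvant; % inhibition versus control. Mean ± SEM of 6–10 animals; significance versus control.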
# [4] = tested on: Rattus norvegicus; experiment: Inhibitory activity against IL-1 on CMC-LPS air-pouch model at 100 mg/Kg by oral administration; type: functional
# Outline: (§3)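 Rat CMC-LPS air pouch: air s.c., 2% CMC-Na 24 h later, LPS 5 ng 24 h after that. Compound given orally in 0.5% methyl cellulose 2 h before LPS. Exudate collected at 4 h; IL-1 (extra- plus intracellular) read by LAF assay against a recombinant human IL-1α curve.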
# [5] = tested on: Rattus norvegicus; experiment: The compound was tested for IL-1 generation on CMC-LPS air-pouch model at 25 mg/Kg by oral administration; type: functional, organism-based
# Outline: (§4)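 Rats got 10 mL subcutaneous dorsal air, then 6 mL sterile 2% (w/v) CMC-Na in saline into the pouch 24 h later, then 5 ng LPS in 0.5 mL saline 24 h after that. Compound given orally as a suspension in 0.5% methyl cellulose 2 h before LPS. Exudate collected 4 h after LPS. Extra- plus intracellular IL-1 measured by LAF assay against a human recombinant IL-1α curve. Percent inhibition versus control; five rats per group.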
# [6] = tested on: Rattus norvegicus; experiment: Inhibitory activity against Granuloma on CMC-LPS air-pouch model at 12.5 mg/Kg by oral administration; type: functional; outline: as §1
# [7] = tested on: Rattus norvegicus; experiment: Inhibitory activity against PGE-2 on CMC-LPS air-pouch model at 100 mg/Kg by oral administration; type: functional
# Outline: (§5)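 Rat CMC-LPS air pouch (air, 2% CMC-Na, then LPS 5 ng). Oral dosing in 0.5% methyl cellulose 2 h before LPS. PGE2 in the exudate supernatant collected 4 h after LPS, measured by radioimmunoassay.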
# [8] = tested on: Rattus norvegicus; experiment: Compound was evaluated in vivo for the percent inhibition of IL-1 generation in rat CMC-LPS air pouch model at 50 mg/Kg concentration (oral administration); type: functional; outline: as §3
# [9] = tested on: Rattus norvegicus; experiment: The compound was tested for PGE-2 generation on CMC-LPS air-pouch model at 50 mg/Kg by oral administration; type: functional, organism-based
# Outline: (§6)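 Rat dorsal air pouch: CMC-Na (2% w/v, 6 mL) injected 24 h after the air, LPS (5 ng) 24 h after that. Oral dosing as a suspension in 0.5% methyl cellulose 2 h before LPS. Exudate sampled 4 h post-LPS; PGE2 in the exudate supernatant measured by radioimmunoassay. Percent inhibition versus control; five animals per group.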
# [10] = tested on: Rattus norvegicus; experiment: Inhibitory activity against IL-1 on CMC-LPS air-pouch model at 12.5 mg/Kg by oral administration; type: functional; outline: as §3
# [11] = tested on: Rattus norvegicus; experiment: Inhibitory activity against PGE-2 on CMC-LPS air-pouch model at 50 mg/Kg by oral administration; type: functional; outline: as §5
# [12] = tested on: Rattus norvegicus; experiment: The compound was tested for PGE-2 generation on CMC-LPS air-pouch model at 12.5 mg/Kg by oral administration; type: functional, organism-based; outline: as §6
# [13] = tested on: Rattus norvegicus; experiment: Activity against arthritis on adjuvant-untreated paw in rats at 50 mg/Kg by oral administration; type: functional; outline: as §2
# [14] = tested on: Rattus norvegicus; experiment: In vivo percent inhibition of IL-1 generation in rat CMC-LPS air pouch model at 100 uM concentration (local administration); type: functional
# Outline: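 Rat air pouch: 10 mL air s.c. into the dorsum, 2% CMC-Na in saline 24 h later, then LPS 5 ng 24 h after CMC. Compound given locally in 5% EtOH-RPMI with 30% autologous serum, 100 μM final in exudate, at 30 min before and just before LPS. Exudate IL-1 (extra- plus intracellular) read by LAF at 4 h. n=5; % inhibition ± SEM.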
# [15] = tested on: Rattus norvegicus; experiment: Inhibitory activity against PGE-2 on CMC-LPS air-pouch model at 200 mg/Kg by oral administration; type: functional; outline: as §5
# [16] = tested on: Rattus norvegicus; experiment: % inhibition against arthritis on adjuvant-untreated paw in rats at 25 mg/Kg by oral administration; type: functional; outline: as §2
# [17] = tested on: Rattus norvegicus; experiment: Inhibitory activity against IL-1 on CMC-LPS air-pouch model at 200 mg/Kg by oral administration; type: functional; outline: as §3
# [18] = tested on: Rattus norvegicus; experiment: Inhibitory activity against PGE-2 on CMC-LPS air-pouch model at 12.5 mg/Kg by oral administration; type: functional; outline: as §5
# [19] = tested on: Rattus norvegicus; experiment: Inhibitory activity against Granuloma on CMC-LPS air-pouch model at 200 mg/Kg by oral administration; type: functional; outline: as §1
# [20] = tested on: Rattus norvegicus; experiment: The compound was tested for PGE-2 generation on CMC-LPS air-pouch model at 25 mg/Kg by oral administration; type: functional, organism-based; outline: as §6
# [21] = tested on: Rattus norvegicus; experiment: Activity against arthritis on adjuvant-untreated paw in rats at 12.5 mg/Kg by oral administration; type: functional; outline: as §2
# [22] = tested on: Rattus norvegicus; experiment: The compound was tested for Granuloma generation on CMC-LPS air-pouch model at 100 mg/Kg by oral administration; type: functional; outline: as §1
# [23] = tested on: Rattus norvegicus; experiment: The compound was tested for PGE-2 generation on CMC-LPS air-pouch model at 100 mg/Kg by oral administration; type: functional, organism-based; outline: as §6
# [24] = tested on: Rattus norvegicus; experiment: The compound was tested for Granuloma generation on CMC-LPS air-pouch model at 50 mg/Kg by oral administration; type: functional; outline: as §1
# [25] = tested on: Rattus norvegicus; experiment: The compound was tested for Granuloma generation on CMC-LPS air-pouch model at 200 mg/Kg by oral administration; type: functional; outline: as §1
# [26] = tested on: Rattus norvegicus; experiment: % inhibition against arthritis on adjuvant-untreated paw in rats at 12.5 mg/Kg by oral administration; type: functional; outline: as §2
# [27] = tested on: Rattus norvegicus; experiment: Inhibitory activity against Granuloma on CMC-LPS air-pouch model at 25 mg/Kg by oral administration; type: functional; outline: as §1
# [28] = tested on: Rattus norvegicus; experiment: Inhibitory activity against IL-1 on CMC-LPS air-pouch model at 25 mg/Kg by oral administration; type: functional; outline: as §3
# [29] = tested on: Rattus norvegicus; experiment: Inhibitory activity against IL-1 on CMC-LPS air-pouch model at 50 mg/Kg by oral administration; type: functional; outline: as §3
# [30] = tested on: Rattus norvegicus; experiment: % inhibition against arthritis on adjuvant-untreated paw in rats at 100 mg/Kg by oral administration; type: functional; outline: as §2
# [31] = tested on: Rattus norvegicus; experiment: The compound was tested for IL-1 generation on CMC-LPS air-pouch model at 12.5 mg/Kg by oral administration; type: functional, organism-based; outline: as §4
# [32] = tested on: Rattus norvegicus; experiment: Inhibitory activity against PGE-2 on CMC-LPS air-pouch model at 25 mg/Kg by oral administration; type: functional; outline: as §5
# [33] = tested on: Rattus norvegicus; experiment: Activity against arthritis on adjuvant-untreated paw in rats at 100 mg/Kg by oral administration; type: functional; outline: as §2
# [34] = tested on: Rattus norvegicus; experiment: Activity against arthritis on adjuvant-untreated paw in rats at 25 mg/Kg by oral administration; type: functional; outline: as §2
# [35] = tested on: Rattus norvegicus; experiment: The compound was tested for PGE-2 generation on CMC-LPS air-pouch model at 200 mg/Kg by oral administration; type: functional, organism-based; outline: as §6
# [36] = tested on: Rattus norvegicus; experiment: The compound was tested for Granuloma generation on CMC-LPS air-pouch model at 12.5 mg/Kg by oral administration; type: functional; outline: as §1
# [37] = tested on: Rattus norvegicus; experiment: Inhibitory activity against Granuloma on CMC-LPS air-pouch model at 50 mg/Kg by oral administration; type: functional; outline: as §1
# [38] = tested on: Rattus norvegicus; experiment: Inhibitory activity against Granuloma on CMC-LPS air-pouch model at 2.5 mg/kg by oral administration; type: functional; outline: as §1
# [39] = tested on: Rattus norvegicus; experiment: The compound was tested for IL-1 generation on CMC-LPS air-pouch model at 2.5 mg/kg by oral administration; type: functional; outline: as §4
# [40] = tested on: Rattus norvegicus; experiment: Inhibitory activity against IL-1 on CMC-LPS air-pouch model at 10 mg/kg by oral administration; type: functional; outline: as §3
# [41] = tested on: Rattus norvegicus; experiment: Inhibitory activity against Granuloma on CMC-LPS air-pouch model at 10 mg/kg by oral administration; type: functional; outline: as §1
# [42] = tested on: Rattus norvegicus; experiment: Inhibitory activity against PGE-2 on CMC-LPS air-pouch model at 10 mg/kg by oral administration; type: functional; outline: as §5
# [43] = tested on: Rattus norvegicus; experiment: Inhibitory activity against PGE-2 on CMC-LPS air-pouch model at 2.5 mg/kg by oral administration; type: functional; outline: as §5
# [44] = tested on: Rattus norvegicus; experiment: % inhibition against arthritis on adjuvant-untreated paw in rats at 5 mg/kg by oral administration; type: functional; outline: as §2
# [45] = tested on: Rattus norvegicus; experiment: Inhibitory activity against IL-1 on CMC-LPS air-pouch model at 2.5 mg/kg by oral administration; type: functional; outline: as §3
smiles,measurement,setting,value
CCc1cccc2c(/C=C(/C)C(=O)O)cc(OC)c(O)c12,inhibition in vivo at 100 mg/kg,[1],76%
same,Wet weight,[2],1.61 g
same,inhibition in vivo at 50 mg/kg,[3],38.8%
same,inhibition in vivo at 100 mg/kg,[4],84%
same,Concentration,[5],1030 U/mL
same,inhibition in vivo at 12.5 mg/kg,[6],< 25%
same,inhibition in vivo at 100 mg/kg,[7],91%
same,inhibition in vivo at 50 mg/kg,[8],65%
same,Concentration,[9],2.9 ng/mL
same,inhibition in vivo at 12.5 mg/kg,[10],< 25%
same,inhibition in vivo at 50 mg/kg,[11],68%
same,Concentration,[12],5.9 ng/mL
same,Swelling,[13],33.8%
same,Inhibition,[14],94% and 91%
same,inhibition in vivo at 200 mg/kg,[15],90%
same,inhibition in vivo at 25 mg/kg,[16],34.1%
same,inhibition in vivo at 200 mg/kg,[17],91%
same,inhibition in vivo at 12.5 mg/kg,[18],35%
same,inhibition in vivo at 200 mg/kg,[19],87%
same,Concentration,[20],5.2 ng/mL
same,Swelling,[21],44.1%
same,Wet weight,[22],1.25 g
same,Concentration,[23],0.8 ng/mL
same,Wet weight,[24],1.49 g
same,Wet weight,[25],1.16 g
same,inhibition in vivo at 12.5 mg/kg,[26],20.1%
same,inhibition in vivo at 25 mg/kg,[27],37%
same,inhibition in vivo at 25 mg/kg,[28],40%
same,inhibition in vivo at 50 mg/kg,[29],65%
same,inhibition in vivo at 100 mg/kg,[30],51.4%
same,Concentration,[31],1290 U/mL
same,inhibition in vivo at 25 mg/kg,[32],43%
same,Swelling,[33],26.8%
same,Swelling,[34],36.4%
same,Concentration,[35],0.9 ng/mL
same,Wet weight,[36],1.93 g
same,inhibition in vivo at 50 mg/kg,[37],49%
C[C@]12C=CC(=O)C=C1CC[C@@H]1[C@@H]2[C@@H](O)C[C@@]2(C)[C@H]1CC[C@]2(O)C(=O)CO [PREDNISOLONE],inhibition in vivo at 2.5 mg/kg,[38],48%
same,IL-1 level,[39],596 units/mL
same,inhibition in vivo at 10 mg/kg,[40],64%
same,inhibition in vivo at 10 mg/kg,[41],88%
same,inhibition in vivo at 10 mg/kg,[42],86%
same,inhibition in vivo at 2.5 mg/kg,[43],69%
same,inhibition in vivo at 5 mg/kg,[44],44.4%
same,inhibition in vivo at 2.5 mg/kg,[45],34%
